Measured values from ChEMBL document CHEMBL1146071, “2,4-diaminopyrimidine derivatives as potent growth hormone secretagogue receptor antagonists” (J Med Chem, 2006).
The source made the active and inactive calls. No cut-off for these calls is given here.

How the values were obtained:
[1] = target: T1, Growth hormone secretagogue receptor type 1 (Homo sapiens, UniProt Q92847); assay: Displacement of [125I]ghrelin from human GHS receptor expressed in CHOK cells; type: cell-based
Method in brief: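 Membranes from CHO-K cells expressing human ghrelin receptor, prepared by sonication and a 60000g spin. Filtered onto PEI-soaked GF/C, washed cold, scintillation counted; percent inhibition, sigmoidal fit for IC50.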

[2] = target: T1, Growth hormone secretagogue receptor type 1; assay: Antagonist activity at human GHS receptor by inhibition of ghrelin-induced intracellular calcium flux in CHOK cells; type: functional, cell-based
Method in brief: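 CHO-K cells stably expressing human GHS-R, grown in Ultra-CHO medium with 1% dialyzed FCS and 400 µg/mL G418, plated to confluency overnight. Loaded with Fluo-4 AM plus probenecid for 1-3 h in the dark at RT, then washed. On FLIPR (ex 488/em 520 nm), compound added first and read 3 min, then ghrelin added and read another 3 min. Duplicate or triplicate wells; sigmoidal fit for IC50.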

[3] = (§1) AUC in Sprague-Dawley rat at 5 mg/kg, iv; type: ADME, organism-based, Plasma; set-up: dose 5 mg/kg, route intravenous; conditions: Sprague-Dawley, plasma
Method in brief: (§2)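 Rats dosed at 5 mg/kg: iv for AUC (µg·h/mL), clearance (L/h·kg) and Cmax (µg/mL); oral for bioavailability unless stated otherwise. Brain (µg/g) and plasma levels taken at 1 and 8 h. Mean of n = 3.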

[4] = Oral bioavailability in Sprague-Dawley rat at 5 mg/kg; type: ADME, organism-based; conditions: in vivo; method in brief: as §2
[5] = Half life in Sprague-Dawley rat at 5 mg/kg; type: ADME, organism-based; set-up: dose 5 mg/kg; conditions: in vivo; method in brief: as §2
[6] = Plasma clearance in Sprague-Dawley rat at 5 mg/kg, iv; type: ADME, organism-based; set-up: dose 5 mg/kg, route intravenous; method in brief: as §2
[7] = Concentration in Sprague-Dawley rat brain at 5 mg/kg after 1 hr; type: ADME, organism-based; set-up: dose 5 mg/kg; conditions: read-out: Ct; method in brief: as §2
[8] = Plasma concentration in Sprague-Dawley rat at 5 mg/kg after 1 hr; type: ADME, organism-based; set-up: dose 5 mg/kg; method in brief: as §2
[9] = Cmax in Sprague-Dawley rat at 5 mg/kg, iv; type: ADME, organism-based; set-up: dose 5 mg/kg, route intravenous; conditions: in vivo; method in brief: as §2
[10] = tested on: Rattus norvegicus; assay: as §1; type: ADME, organism-based, Plasma; set-up: dose 5 mg/kg, route intravenous; conditions: in vivo; method in brief: as §2
[11] = Inhibition of adrenergic receptor
[12] = target: T2, 5-hydroxytryptamine receptor 2C (Homo sapiens, UniProt P28335); assay: Inhibition of 5HT2C receptor
T2 sequence (P28335 whole entry): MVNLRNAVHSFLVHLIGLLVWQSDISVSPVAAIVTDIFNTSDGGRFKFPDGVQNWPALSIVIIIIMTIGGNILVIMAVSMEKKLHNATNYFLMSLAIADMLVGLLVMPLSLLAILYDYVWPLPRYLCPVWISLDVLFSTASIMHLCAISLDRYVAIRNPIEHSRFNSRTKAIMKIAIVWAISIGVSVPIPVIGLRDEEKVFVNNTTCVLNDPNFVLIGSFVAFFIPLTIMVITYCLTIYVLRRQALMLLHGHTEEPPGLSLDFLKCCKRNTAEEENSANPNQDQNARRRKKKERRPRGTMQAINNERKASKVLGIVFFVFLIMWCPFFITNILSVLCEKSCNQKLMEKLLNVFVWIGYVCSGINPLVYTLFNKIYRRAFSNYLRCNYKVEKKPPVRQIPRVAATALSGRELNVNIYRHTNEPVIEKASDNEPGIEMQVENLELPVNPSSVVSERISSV

[13] = tested on: Rattus norvegicus; assay: Reduction in cumulative food intake in fasted Sprague-Dawley rat at 30 mg/kg, ip after 24 hrs; type: functional; set-up: scale not given: the % may be the effect or the level left; conditions: route intraperitoneal
Method in brief: (§3)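 Single ip dose of 10 or 30 mg/kg to free-fed or 16 h (overnight) fasted Sprague-Dawley rats. Cumulative food intake recorded at 1 and 24 h after dosing. n = 10/group, mean ± SEM; ANOVA with post hoc Dunnett.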

[14] = tested on: Rattus norvegicus; assay: Reduction in cumulative food intake in fasted Sprague-Dawley rat at 10 mg/kg, ip after 24 hrs; type: functional, organism-based; set-up: dose 10 mg/kg; method in brief: as §3
[15] = tested on: Rattus norvegicus; assay: Bioavailability in Sprague-Dawley rat at 5 mg/kg, ip; type: ADME, organism-based; conditions: in vivo
[16] = Concentration in Sprague-Dawley rat brain at 30 mg/kg, ip after 8 hrs; type: ADME, organism-based; set-up: dose 30 mg/kg, route intraperitoneal; conditions: read-out: Ct
Method in brief: (§4)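 Rats given 30 mg/kg ip. Brain (µg/g) and plasma levels measured at 1 and 8 h after dosing.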

[17] = Concentration in Sprague-Dawley rat brain at 30 mg/kg, ip after 1 hr; type: ADME, organism-based; set-up: dose 30 mg/kg, route intraperitoneal; conditions: read-out: Ct; method in brief: as §4
[18] = target: Nociceptin/orphanin FQ receptor, ORL1 (Homo sapiens) (UniProt P41146); assay: Inhibition of opioid like-1 receptor
Chain of Nociceptin/orphanin FQ receptor, ORL1 (Homo sapiens) (P41146 whole entry, looked up): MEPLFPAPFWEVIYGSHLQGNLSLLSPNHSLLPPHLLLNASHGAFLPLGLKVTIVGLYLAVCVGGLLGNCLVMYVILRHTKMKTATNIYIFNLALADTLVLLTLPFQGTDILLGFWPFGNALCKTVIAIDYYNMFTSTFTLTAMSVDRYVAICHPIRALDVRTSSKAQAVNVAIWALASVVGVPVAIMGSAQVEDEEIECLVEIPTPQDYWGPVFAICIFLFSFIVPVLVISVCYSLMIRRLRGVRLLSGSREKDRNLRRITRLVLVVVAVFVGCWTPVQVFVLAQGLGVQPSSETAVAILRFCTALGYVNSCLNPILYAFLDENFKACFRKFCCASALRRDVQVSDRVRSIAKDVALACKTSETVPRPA

[19] = tested on: Rattus norvegicus; assay: Decrease in body weight in Sprague-Dawley rat at 30 mg/kg, ip after 24 hrs; type: functional, organism-based; set-up: dose 30 mg/kg
Method in brief: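 Free-fed Sprague-Dawley rats given a single ip dose (10 or 30 mg/kg); body weight taken 24 h after dosing. n = 10/group, mean ± SEM; ANOVA with post hoc Dunnett.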

[20] = Plasma concentration in Sprague-Dawley rat at 5 mg/kg after 8 hrs; type: ADME, organism-based; set-up: dose 5 mg/kg; method in brief: as §2
[21] = target: Melanin-concentrating hormone receptor (Homo sapiens, UniProt Q969V1+Q99705); assay: Activity against MCH receptor in an intracellular calcium flux assay; type: functional, cell-based
[22] = Plasma clearance in Sprague-Dawley rat at 5 mg/kg, iv
[23] = Concentration in Sprague-Dawley rat brain at 5 mg/kg after 8 hrs; type: ADME, organism-based; set-up: dose 5 mg/kg; conditions: read-out: Ct; method in brief: as §2
[24] = target: Dopamine receptor; assay: Inhibition of dopaminergic receptor; type: protein assay
[25] = tested on: Rattus norvegicus; assay: Reduction in cumulative food intake in free-fed Sprague-Dawley rat at 10 mg/kg, ip after 24 hrs; type: functional, organism-based; set-up: dose 10 mg/kg; method in brief: as §3
[26] = Half life in Sprague-Dawley rat at 5 mg/kg, ip; type: ADME, organism-based; set-up: dose 5 mg/kg, route intraperitoneal; conditions: in vivo
[27] = Plasma concentration in Sprague-Dawley rat at 30 mg/kg, ip after 8 hrs; type: ADME, organism-based; set-up: dose 30 mg/kg, route intraperitoneal; method in brief: as §4
[28] = Plasma concentration in Sprague-Dawley rat at 30 mg/kg, ip after 1 hr; type: ADME, organism-based; set-up: dose 30 mg/kg, route intraperitoneal; method in brief: as §4
[29] = tested on: Rattus norvegicus; assay: AUC in Sprague-Dawley rat at 5 mg/kg, ip; type: ADME, organism-based, Plasma; set-up: dose 5 mg/kg, route intraperitoneal; conditions: in vivo
[30] = target: Cannabinoid receptor 1 (Homo sapiens) (UniProt P21554); assay: Inhibition of CB1 receptor at 10 uM
Chain of Cannabinoid receptor 1 (Homo sapiens) (P21554 whole entry): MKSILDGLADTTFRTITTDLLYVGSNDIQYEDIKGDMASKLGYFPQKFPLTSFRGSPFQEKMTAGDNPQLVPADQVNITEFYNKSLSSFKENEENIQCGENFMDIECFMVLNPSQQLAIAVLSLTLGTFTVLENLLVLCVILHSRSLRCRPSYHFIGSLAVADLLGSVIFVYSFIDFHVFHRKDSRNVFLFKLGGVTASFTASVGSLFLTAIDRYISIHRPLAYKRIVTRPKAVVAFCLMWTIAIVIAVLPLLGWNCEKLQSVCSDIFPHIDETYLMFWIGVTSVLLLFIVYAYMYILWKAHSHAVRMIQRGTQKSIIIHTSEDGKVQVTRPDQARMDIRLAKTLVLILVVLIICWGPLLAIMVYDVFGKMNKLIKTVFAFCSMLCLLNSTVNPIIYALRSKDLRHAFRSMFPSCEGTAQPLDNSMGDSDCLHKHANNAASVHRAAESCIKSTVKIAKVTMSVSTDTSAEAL

[31] = tested on: Rattus norvegicus; assay: Reduction in cumulative food intake in free-fed Sprague-Dawley rat at 30 mg/kg, ip after 24 hrs; type: functional; set-up: scale not given: the % may be the effect or the level left; conditions: route intraperitoneal; method in brief: as §3
[32] = target: Muscarinic acetylcholine receptor; assay: Inhibition of muscarinic receptor; type: protein assay
[33] = Inhibition of histamine receptor
[34] = tested on: Rattus norvegicus; assay: Reduction in cumulative food intake in free-fed Sprague-Dawley rat at 10 mg/kg, ip after 1 hr; type: functional, organism-based; set-up: dose 10 mg/kg; method in brief: as §3
[35] = Cmax in Sprague-Dawley rat at 5 mg/kg, ip; type: ADME, organism-based; set-up: dose 5 mg/kg, route intraperitoneal; conditions: in vivo
[36] = tested on: Rattus norvegicus; assay: Reduction in cumulative food intake in free-fed Sprague-Dawley rat at 30 mg/kg, ip after 1 hr; type: functional, organism-based; set-up: dose 30 mg/kg; method in brief: as §3

T1 sequence (Q92847 whole entry): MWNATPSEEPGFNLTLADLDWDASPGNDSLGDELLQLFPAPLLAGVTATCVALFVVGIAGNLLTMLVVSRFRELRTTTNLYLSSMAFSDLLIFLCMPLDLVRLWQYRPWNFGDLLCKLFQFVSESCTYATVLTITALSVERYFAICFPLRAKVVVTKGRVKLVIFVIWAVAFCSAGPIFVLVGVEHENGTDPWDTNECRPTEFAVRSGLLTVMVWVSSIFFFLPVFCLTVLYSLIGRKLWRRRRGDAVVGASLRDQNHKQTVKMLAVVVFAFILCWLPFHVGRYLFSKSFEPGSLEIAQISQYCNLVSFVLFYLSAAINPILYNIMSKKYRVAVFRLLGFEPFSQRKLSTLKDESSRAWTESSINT

In the case of Nc1nc(N)c(-c2ccc(NCc3ccc([N+](=O)[O-])cc3)cc2)c(COCc2ccccc2)n1, the IC50 [1] is reported as 0.2 nM and the IC50 [2] is reported as 5.8 nM.
Work on Nc1nc(N)c(-c2ccc(NCc3cc(F)c(S(=O)(=O)C(F)(F)F)c(F)c3)cc2)c(COCc2ccccc2)n1 yielded an IC50 [1] of 1 nM and an IC50 [2] of 85 nM.
In the case of CCc1nc(N)nc(N)c1-c1ccc(CNc2ccc(Cl)cc2)cc1, the IC50 [1] is reported as 300 nM and the IC50 [2] is reported as 3150 nM.
In the case of Nc1nc(N)c(-c2ccc(NCc3ccc(Cl)s3)cc2)c(COCc2ccccc2)n1, the IC50 [1] is reported as 43 nM and the IC50 [2] is reported as 320 nM.
For CCc1nc(N)nc(N)c1-c1ccc(NCc2ccc(S(C)(=O)=O)cc2)cc1, the AUC [3] was 2800 ng·h/mL, the IC50 [1] was 7.4 nM and the bioavailability [4] was 52%. It also gave an IC50 [2] of 12 nM, a half-life [5] of 6.6 h and a clearance [6] of 15.7 mL/min/kg. For the same molecule, the concentration at 1 h [7] was 50 ng/g, the concentration at 1 h [8] was 1020 ng/mL and the Cmax [9] was 320 ng/mL.
For CCc1nc(N)nc(N)c1-c1ccc(NCc2ccc(C(C)O)cc2)cc1 (stereo not given), the IC50 [1] was 13 nM and the IC50 [2] was 110 nM.
Work on Nc1nc(N)c(-c2ccc(NCc3ccc(Cl)cc3)cc2)c(COCc2ccccc2)n1 yielded an AUC [10] of 120 ng·h/mL, an IC50 [11] of over 33000 nM and an IC50 [1] of 19 nM. It also gave an IC50 [12] of over 33000 nM, a bioavailability [4] of 5.5% and an IC50 [2] of 180 nM. The Activity [13] was 24%, the Activity [14] was “Dose-dependent effect” and the F [15] was 68%. For the same molecule, the concentration at 8 h [16] was 140 ng/g, the concentration at 1 h [17] was 330 ng/g and the IC50 [18] was over 33000 nM. The Activity [19] was “Active”, the concentration at 8 h [20] was 30 ng/mL and the IC50 [21] was over 10000 nM. It also gave a clearance [22] of 36.7 mL/min/kg, a concentration at 8 h [23] of 50 ng/g and a concentration at 1 h [7] of 1070 ng/g. For the same molecule, the IC50 [24] was over 33000 nM, the Activity [25] was “Dose-dependent effect” and the half-life [26] was 3.9 h. It also gave a concentration at 8 h [27] of 190 ng/mL, a concentration at 1 h [28] of 500 ng/mL and an AUC [29] of 1140 ng·h/mL. It also gave a concentration at 1 h [8] of 350 ng/mL, an inhibition [30] of -1% and an Activity [31] of 29%. The IC50 [32] was over 5500 nM, the IC50 [33] was over 33000 nM and the Activity [34] was “Dose-dependent effect”. The Cmax [35] was 260 ng/mL, the Activity [36] was “Dose-dependent effect” and the Cmax [9] was 54 ng/mL.
CC(=O)c1ccc(CNc2ccc(-c3c(N)nc(N)nc3COCc3ccccc3)cc2)cc1 gave an IC50 [1] of 1.2 nM and an IC50 [2] of 10 nM.
CS(=O)(=O)c1ccc(CNc2ccc(-c3c(N)nc(N)nc3COCc3ccccc3)cc2)cc1 gave an IC50 [2] of 7.2 nM.
